# Results published in ChEMBL document CHEMBL3826925, “Design, synthesis and biological evaluation of PSMA/hepsin-targeted heterobivalent ligands” (Eur J Med Chem, 2016).
# Assays:
# Serine protease hepsin = Serine protease hepsin (Homo sapiens, UniProt P05981); test: Inhibition of recombinant human hepsin using Boc-QAR-AMC as substrate preincubated for 30 mins followed by substrate addition by fluorescence assay
# [1] = Drug uptake in human PC3-ML cells expressing PSMA at 10 to 1000 nM after 4 hrs by flow cytometry; assay type: ADME, cell-based; conditions: 1 µM
# [2] = Drug uptake in human PC3-ML cells expressing hepsin/PSMA at 100 to 1000 nM after 4 hrs by flow cytometry; assay type: ADME, cell-based; conditions: 1 µM
# Method in brief: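 Cells seeded at 5 × 10^5 per well and grown 48 h to full adhesion. Medium then replaced with compound in RPMI 1640 with 10% FBS for 4 h (methods state final concentration 10 µg/mL). Cells washed twice with cold PBS, fixed in 4% paraformaldehyde for 10 min, and uptake read by flow cytometry.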
# Tumour [3] = test: Drug uptake in tumor of NOD/Shi-scid/IL-2Rgamma null mouse xenografted with human PC3-ML cells expressing PSMA at 1 nmol, iv measured 24 hrs post dosing by near infrared optical imaging analysis; assay type: ADME, organism-based, Neoplasm; conditions: in vivo
# Method in brief: (§1)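 Six-week-old male NSG mice received 1 million tumor cells subcutaneously in the upper flank. Two weeks later, 1 nmol of the Cy7-labelled ligand in 100 uL PBS was injected via tail vein. NIR fluorescence images were taken 24 hr post injection with a small-animal imaging system.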
# Tumour [4] = test: Drug uptake in tumor of NOD/Shi-scid/IL-2Rgamma null mouse xenografted with human PC3-ML cells expressing PSMA/HPN at 1 nmol, iv measured 24 hrs post dosing by near infrared optical imaging analysis; assay type: ADME, organism-based, Neoplasm; conditions: in vivo; method in brief: as §1
# [5] = molecular target: Glutamate carboxypeptidase 2 (Homo sapiens, UniProt Q04609); test: Inhibition of PSMA (unknown origin) assessed as reduction in glutamate formation using NAAG as substrate preincubated for 30 mins followed by substrate addition by Amplex red assay
# Chain of Glutamate carboxypeptidase 2 (Q04609 whole entry): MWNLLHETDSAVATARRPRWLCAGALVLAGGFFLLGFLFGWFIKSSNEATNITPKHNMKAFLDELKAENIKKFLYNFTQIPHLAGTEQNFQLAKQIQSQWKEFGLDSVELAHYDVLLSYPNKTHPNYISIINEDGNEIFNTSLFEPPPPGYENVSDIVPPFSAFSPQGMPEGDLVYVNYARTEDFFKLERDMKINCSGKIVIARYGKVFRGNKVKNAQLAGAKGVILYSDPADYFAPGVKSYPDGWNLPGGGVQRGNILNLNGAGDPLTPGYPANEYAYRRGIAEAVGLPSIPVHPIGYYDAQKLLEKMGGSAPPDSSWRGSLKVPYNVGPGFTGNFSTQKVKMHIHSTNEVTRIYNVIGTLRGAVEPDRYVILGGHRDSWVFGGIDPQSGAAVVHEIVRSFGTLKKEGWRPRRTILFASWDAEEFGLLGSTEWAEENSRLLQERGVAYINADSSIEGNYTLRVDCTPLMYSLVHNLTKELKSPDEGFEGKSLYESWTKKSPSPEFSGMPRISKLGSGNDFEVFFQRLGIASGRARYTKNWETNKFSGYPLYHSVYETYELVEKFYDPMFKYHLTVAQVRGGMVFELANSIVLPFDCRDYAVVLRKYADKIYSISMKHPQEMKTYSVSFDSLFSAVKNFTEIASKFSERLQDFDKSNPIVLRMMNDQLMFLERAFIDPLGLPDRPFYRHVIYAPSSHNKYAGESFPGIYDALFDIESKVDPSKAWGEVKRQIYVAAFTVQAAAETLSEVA
# Chain of Serine protease hepsin (P05981 1-162 limits assumed): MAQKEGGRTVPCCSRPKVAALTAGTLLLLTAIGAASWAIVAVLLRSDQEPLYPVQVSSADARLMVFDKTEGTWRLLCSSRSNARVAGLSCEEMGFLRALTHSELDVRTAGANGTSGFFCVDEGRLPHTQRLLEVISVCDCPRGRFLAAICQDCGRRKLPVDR
# Chain of Serine protease hepsin (P05981 163-417 limits assumed): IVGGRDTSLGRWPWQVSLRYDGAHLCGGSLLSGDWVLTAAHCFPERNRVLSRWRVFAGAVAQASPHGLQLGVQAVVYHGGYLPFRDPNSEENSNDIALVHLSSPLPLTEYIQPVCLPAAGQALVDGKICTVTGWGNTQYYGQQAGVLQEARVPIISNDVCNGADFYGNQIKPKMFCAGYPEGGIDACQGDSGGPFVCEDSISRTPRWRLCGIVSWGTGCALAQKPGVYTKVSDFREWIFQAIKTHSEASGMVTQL
IC50 (Serine protease hepsin),Compound,further results
9.3 µM,N=C(N)c1ccc2[nH]c(-c3cc(-c4ccc(CN)cc4)ccc3O)cc2c1,
14 µM,N=C(N)c1ccc2[nH]c(-c3cc(-c4ccc(C(F)(F)F)cc4)ccc3O)cc2c1,
70 µM,N=C(N)c1ccc2[nH]c(-c3cc(-c4cccs4)ccc3O)cc2c1,
44 µM,N=C(N)c1ccc2[nH]c(-c3ccccc3O)cc2c1,
7.3 µM,COc1ccc(-c2ccc(O)c(-c3cc4cc(C(=N)N)ccc4[nH]3)c2)cc1,
5.9 µM,N=C(N)c1ccc2[nH]c(-c3cc(-c4ccc(F)cc4)ccc3O)cc2c1,
,CN1/C(=C/C=C2C=C(/C=C/C3=[N+](CCCCCC(=O)NCCCC[C@H](NC(=O)CCCCCCC(=O)NCCCCC(NC(=O)N[C@@H](CCC(=O)O)C(=O)O)C(=O)O)C(=O)NCc4ccc(-c5ccc(O)c(-c6cc7cc(C(=N)N)ccc7[nH]6)c5)cc4)c4ccc(S(=O)(=O)O)cc4C3(C)C)CCC/2)C(C)(C)c2cc(S(=O)(=O)O)ccc21 (stereo partly specified),Drug uptake [1]: Active; Drug uptake [2]: Active; Drug uptake (Tumour [3]): Not Active; Drug uptake (Tumour [4]): Active
23 µM,N=C(N)c1ccc2[nH]c(-c3cc(-c4ccc(Cl)cc4)ccc3O)cc2c1,
8.9 µM,N=C(N)c1ccc2[nH]c(-c3cc(-c4ccccc4)ccc3O)cc2c1,
11 µM,CC(C)(C)OC(=O)NCc1ccc(-c2ccc(O)c(-c3cc4cc(C(=N)N)ccc4[nH]3)c2)cc1,
,CC(=O)NC(=N)c1ccc2[nH]c(-c3cc(-c4ccc(CNC(=O)[C@H](CCCCNC(=O)CCCCC[N+]5=C(/C=C/C6=CC(=C/C=C7/N(C)c8ccc(S(=O)(=O)O)cc8C7(C)C)/CCC6)C(C)(C)c6cc(S(=O)(=O)O)ccc65)NC(=O)CCCCCCC(=O)NCCCCC(NC(=O)N[C@@H](CCC(=O)O)C(=O)O)C(=O)O)cc4)ccc3O)cc2c1 (stereo partly specified),IC50 [5]: 0.025 µM; Drug uptake [1]: Active; Drug uptake [2]: Active
